Screens as filed in PubChem.
MPTP block = mitochondrial permeability transition pore inhibitors, primary screen, biochemical, isolated mouse mitochondria, absorbance | Ca2+ swelling absorbance, 30 min | actives 1.4% (n = 360,000) | inhibition, % at 10 µM;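 active = inhibition of 50% or more, scaled per plate between neutral and stimulator controls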
ADAM10 inh = human ADAM10 inhibitors, primary screen, biochemical, QFRET, HTS | Disintegrin and metalloproteinase domain-containing protein 10 (Homo sapiens), O14672 | recombinant ADAM10, EDANS/DABCYL FRET peptide cleavage, 3 h | inhibition, % at 7 µM | actives 0.62% (n = 370,000) | AID 720582, 2013;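 active = inhibition above a per-campaign cutoff equal to the mean of compounds falling between control-based bounds plus 3 SD, cut at about 20% in these data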
Target sequence (O14672 214-748 limits assumed): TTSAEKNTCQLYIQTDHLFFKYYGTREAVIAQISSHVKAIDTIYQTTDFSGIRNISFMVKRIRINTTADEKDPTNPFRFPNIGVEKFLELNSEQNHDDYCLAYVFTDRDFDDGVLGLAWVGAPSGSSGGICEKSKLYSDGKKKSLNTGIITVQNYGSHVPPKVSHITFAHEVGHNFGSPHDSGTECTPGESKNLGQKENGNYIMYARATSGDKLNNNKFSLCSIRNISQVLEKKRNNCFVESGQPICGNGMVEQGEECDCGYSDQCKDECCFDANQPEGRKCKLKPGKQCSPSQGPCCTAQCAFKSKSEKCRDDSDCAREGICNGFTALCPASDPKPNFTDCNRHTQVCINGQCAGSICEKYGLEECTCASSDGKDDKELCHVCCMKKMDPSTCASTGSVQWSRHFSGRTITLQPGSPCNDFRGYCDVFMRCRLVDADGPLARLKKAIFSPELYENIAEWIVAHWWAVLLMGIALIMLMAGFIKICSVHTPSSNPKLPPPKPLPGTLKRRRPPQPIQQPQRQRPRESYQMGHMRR
ADAM17 inh = ADAM17 inhibitors, primary screen, biochemical, QFRET. inhibition, % at 6.95 µM. actives 0.83% (n = 370,000). recombinant ADAM17, EDANS/DABCYL FRET peptide cleavage;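 active = inhibition above the mean of compounds lying between control limits plus 3 SD, set per campaign, cut at about 8.5% in these data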
aDG glyco up = activators of alpha-DG glycosylation, primary screen, uHTS, Pro5-aDG cells, AlphaScreen. alpha-DG glycosylation AlphaScreen (IIH6); 0% Pro5, 100% B10-LARGE cell signal. actives 0.22% (n = 360,000). activation, % at 10 µM;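 active = activation of at least 8% versus controls, or a plate z-score of at least 8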;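 also: Pro5 are CHO cells carrying HIG-tagged alpha-DG that lacks glycosylation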
V-ATPase pH = regulators of yeast V-ATPase proton pumping, primary screen, pHLuorin cytosolic pH fluorescence | response, % at 10 µM | AID 504577, 2011 | actives 0.37% (n = 350,000) | S. cerevisiae; in the data active = response mostly above about 7.3%, no sharp cut-off; inactive = mostly below about 5.4%; also: actives read high
Hep lipid drop = inhibitors of hepatocyte lipid droplet formation, primary screen, imaging, high-throughput imaging, BODIPY stain. AML12 mouse hepatocytes, oleate lipid droplets. inhibition, % at 6.5 µM. actives 0.4% (n = 240,000);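 active = lipid droplet intensity inhibited by at least 50%, with more than 500 cells counted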
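material = mouse AML12 hepatocyte cell line, fixed after treatment | also added = 100 µM oleic acid challenge | doses = compound at 6.5 µM only | schedule = overnight exposure | technique = Image-based BODIPY and DAPI two-channel analysis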
ADAM10 confirm = human ADAM10 inhibitors, confirmation, biochemical, QFRET, triplicate; shares compounds with ADAM10 inh; ADAM10 QFRET peptide cleavage, EDANS fluorescence; inhibition, % at 6.95 µM; actives 1% (n = 2,100);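 active = inhibition above about 20% chosen separately for each screening run, limit read from the data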
ADAM17 counter = ADAM17 inhibitors, counter-screen for ADAM10 exosite inhibitor project, biochemical, QFRET, high throughput. shares compounds with ADAM10 inh. ADAM17 QFRET peptide cleavage, EDANS fluorescence. inhibition, % at 6.95 µM. actives 0.5% (n = 2,100);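 active = mean triplicate inhibition above the solvent-only control wells' mean plus 3 SD, cut at about 12% in these data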
ADAM10 ctr = ADAM10 inhibitors, counter-screen for ADAM17 exosite inhibitor project, biochemical, FRET, human ADAM10; recombinant ADAM10, EDANS/DABCYL FRET peptide cleavage, 3 h; AID 743256, 2014; actives 47% (n = 2,900); shares compounds with ADAM17 inh; inhibition, % at 6.95 µM;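 active = mean inhibition over the triplicate runs exceeds the activity threshold set in the earlier primary screen, cut at about 20% in these data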
ADAM17 confirm = ADAM17 inhibitors, hit retest, confirmation, biochemical, QFRET peptide cleavage; shares compounds with ADAM17 inh; inhibition, % at 6.95 µM; actives 65% (n = 2,900); recombinant ADAM17, EDANS/DABCYL QFRET peptide cleavage;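 active = mean inhibition across replicates above the hit cutoff set in the primary screen, cut at about 8.5% in these data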
Each line names hits and unclear results; the compound was inactive in the other large screens (follow-up assays come after a bar, where shown). A selection: hits, their analogues and other compounds. The true share with any hit is near 3.1%.

CCO[C@H]1OC(C(=O)N2CCN(Cc3ccc4c(c3)OCO4)CC2)=C[C@@H](c2ccc(Br)cc2)[C@@H]1CCCO	ADAM10 inh 25, ADAM17 inh 9.2 | ADAM10 confirm inactive | ADAM17 counter inactive | ADAM10 ctr inactive | ADAM17 confirm inactive
O=C(CC1SC(=Nc2cccc3ccccc23)N(Cc2ccccn2)C1=O)Nc1ccccc1Br (stereo unspecified)	none
CC(CC(=O)O)CC(=O)Nc1cc(C(F)(F)F)cc(C(F)(F)F)c1 (stereo unspecified)	none
Cc1nnc(SCC(=O)Nc2cccc(S(=O)(=O)N3CCCCC3)c2)s1	none (no result: Hep lipid drop)
O=C(COc1ccc(Cl)cc1)N1CCN(c2ccc([N+](=O)[O-])c(N3CCCCC3)c2)CC1	ADAM10 inh 20, ADAM17 inh 8.9 | ADAM10 confirm inactive | ADAM17 counter inactive | ADAM10 ctr 25 | ADAM17 confirm 13
CCCCCCCCN1CCS(=O)(=O)N(Cc2ccc(Cl)cc2)C(C(=O)OC)C1 (stereo unspecified)	none (no result: MPTP block, aDG glyco up, V-ATPase pH, Hep lipid drop)
CC(C)Oc1cccc(C(=O)C2CCCN(C(=O)c3cncs3)C2)c1 (stereo unspecified)	none
Cc1nc2cc(C(=O)N3CCN(C(=O)OCc4ccccc4)CC3)ccc2n1C1CCCC1	none (no result: MPTP block, aDG glyco up, V-ATPase pH, Hep lipid drop)
Cc1cc(Cl)ccc1OC(C)C(=O)N1CCCN(C(=O)C(C)Oc2ccc(Cl)cc2C)CC1 (stereo unspecified)	ADAM10 inh 25.5, ADAM17 inh 15.1 | ADAM10 confirm inactive | ADAM17 counter inactive | ADAM10 ctr 28.6 | ADAM17 confirm 17.5
COCCNC(=O)CSc1nc(-c2ccccc2)cs1	none (no result: Hep lipid drop)
COC(=O)[C@]12C[C@H](CC(=O)NCCCN3CCCC3=O)C(=O)N(Cc3cccc4ccccc34)C1=C[C@H](COCc1ccccc1)O[C@@H]2C	none (no result: MPTP block, aDG glyco up, V-ATPase pH, Hep lipid drop)
C[C@@]12C(=O)N(c3cccc(F)c3)C(=O)N1[C@@H]1c3ccccc3OC[C@@H]1[C@H]2c1ccccc1	ADAM10 inh 23, ADAM17 inh 11 (no result: Hep lipid drop) | ADAM10 confirm inactive | ADAM17 counter inactive | ADAM10 ctr inactive | ADAM17 confirm inactive
O=c1c(O)c(-c2ccc(O)cc2)oc2cc(O)cc(O)c12	ADAM10 inh 21, ADAM17 inh 8.9 (no result: Hep lipid drop) | ADAM10 confirm inactive | ADAM17 counter inactive | ADAM10 ctr inactive | ADAM17 confirm inactive
COc1ccc(Nc2nc(N)nc(CSC(=S)N3CCN(c4ccccc4)CC3)n2)cc1	ADAM10 inh 23, ADAM17 inh 12 | ADAM10 confirm inactive | ADAM17 counter inactive | ADAM10 ctr 26 | ADAM17 confirm 14
CCOC(=O)C1=CN(Cc2cccc(F)c2)S(=O)(=O)NC1CCc1ccccc1 (stereo unspecified)	ADAM10 inh 21, ADAM17 inh 12 (no result: Hep lipid drop) | ADAM10 confirm inactive | ADAM17 counter inactive | ADAM10 ctr 51 | ADAM17 confirm 20
COc1ccc(NC(C)C(=O)N/N=C/c2ccccc2OCc2cccc(Br)c2)cc1 (stereo unspecified)	ADAM10 inh 21, ADAM17 inh 8.8 | ADAM10 confirm inactive | ADAM17 counter inactive | ADAM10 ctr 48 | ADAM17 confirm 22
O=C(NCc1ccccc1)C1(C(=O)C2CC2)CC(c2ccccc2C(F)(F)F)=NO1 (stereo unspecified)	none (no result: MPTP block, aDG glyco up, V-ATPase pH, Hep lipid drop)
CCOC(=O)c1c(C)[nH]c(C)c1S(=O)(=O)N1CCN(c2cccc(C)c2)C(C)C1 (stereo unspecified)	ADAM10 inh 20, ADAM17 inh 9.1 | ADAM10 confirm inactive | ADAM17 counter inactive | ADAM10 ctr inactive | ADAM17 confirm inactive
O=C(Cn1cnc([N+](=O)[O-])c1)Nc1cc(Oc2ccc(Cl)cc2Cl)cc([N+](=O)[O-])c1	ADAM10 inh 23, ADAM17 inh 9.5 | ADAM10 confirm inactive | ADAM17 counter inactive | ADAM10 ctr 33 | ADAM17 confirm 17
COCC1CCN(C(=O)c2cc(COc3ccc(-n4cncn4)cc3)on2)CC1	none
C[C@@H]1OC(c2ccccc2)N(C)[C@H]2C[C@H]3c4[nH]c5cccc(-c6ccccc6)c5c4CCN3C[C@@H]12 (stereo partly specified)	none (no result: MPTP block, aDG glyco up, V-ATPase pH, Hep lipid drop)
COC(=O)[C@@]12C[C@@H](CC(=O)NCCCCc3ccccc3)C(=O)N(Cc3ccc4c(c3)OCO4)C1=CCC(C)(C)C2	ADAM10 inh 27, ADAM17 inh 17 (no result: V-ATPase pH, Hep lipid drop) | ADAM10 confirm inactive | ADAM17 counter inactive | ADAM10 ctr 28 | ADAM17 confirm 15
COc1ccc(C(O)c2nc(-c3ccc4ccccc4c3)cs2)cc1 (stereo unspecified)	ADAM10 inh 42, ADAM17 inh 20 (no result: V-ATPase pH, Hep lipid drop) | ADAM10 confirm inactive | ADAM17 counter inactive | ADAM10 ctr 21 | ADAM17 confirm 14
Cc1cc(C)cc(-n2c(SC(C)C(=O)NCc3ccc4c(c3)OCO4)nc3ccccc3c2=O)c1 (stereo unspecified)	ADAM10 inh 23, ADAM17 inh 11 | ADAM10 confirm inactive | ADAM17 counter inactive | ADAM10 ctr inactive | ADAM17 confirm 11
CCN(CC)C(=O)CC[C@H]1CC[C@]2(CCCN(S(C)(=O)=O)C2)O1	none (no result: MPTP block, aDG glyco up, V-ATPase pH, Hep lipid drop)
CCOC(=O)[C@]12CCCCC/C=C\1N(CCc1ccc(Cl)cc1)C(=O)[C@H]2CC(=O)NCC1CCCCC1	none (no result: MPTP block, aDG glyco up, V-ATPase pH, Hep lipid drop)
COc1ccc(NC(=O)c2ccc3c(=O)n(-c4ccc(OC)cc4OC)c(=S)[nH]c3c2)cc1	ADAM10 inh 24, ADAM17 inh 9.1 | ADAM10 confirm inactive | ADAM17 counter inactive | ADAM10 ctr inactive | ADAM17 confirm inactive
COC(=O)C1CN(Cc2ccc(OC)cc2)CCS(=O)(=O)N1Cc1ccc(OC)cc1 (stereo unspecified)	none (no result: MPTP block, aDG glyco up, V-ATPase pH, Hep lipid drop)
